Assays:
[1] = molecular target: T1, Prostaglandin G/H synthase 2 (Homo sapiens) (UniProt P35354); assay: Inhibition of COX2-mediated PGE2 formation in IL1beta/TNFalpha-stimulated human HeLa cells using arachidonic acid as substrate assessed as residual activity at 50 uM measured after 30 mins by ELISA; assay type: cell-based
T1 sequence (whole entry): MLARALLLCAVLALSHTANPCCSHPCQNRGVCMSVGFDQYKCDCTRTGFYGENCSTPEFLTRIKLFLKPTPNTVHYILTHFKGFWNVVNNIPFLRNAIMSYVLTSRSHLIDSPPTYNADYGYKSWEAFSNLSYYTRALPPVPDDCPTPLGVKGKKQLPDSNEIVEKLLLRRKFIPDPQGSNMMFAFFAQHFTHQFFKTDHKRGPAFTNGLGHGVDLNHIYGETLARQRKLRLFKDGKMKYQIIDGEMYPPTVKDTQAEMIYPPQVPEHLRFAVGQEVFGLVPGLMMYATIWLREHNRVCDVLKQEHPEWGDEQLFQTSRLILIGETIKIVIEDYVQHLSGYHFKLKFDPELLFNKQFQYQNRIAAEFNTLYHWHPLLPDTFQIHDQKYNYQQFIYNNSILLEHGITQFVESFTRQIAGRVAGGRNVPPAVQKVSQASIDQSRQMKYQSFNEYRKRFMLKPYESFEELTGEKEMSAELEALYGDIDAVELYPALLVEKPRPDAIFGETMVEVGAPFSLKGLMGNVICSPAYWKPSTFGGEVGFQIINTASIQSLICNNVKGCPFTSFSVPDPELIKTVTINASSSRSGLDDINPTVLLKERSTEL
How it was run: (§1)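 HeLa cells (3 × 10^4/well) grown 24 h, then induced with 1 ng/ml IL1β and 5 ng/ml TNFα for 24 h; washed three times with PBS containing fatty-acid-free BSA 1 mg/ml. Medium with cytokines plus compound or DMSO for 30 min, stopped on ice; supernatant PGE2 by ELISA, percent of DMSO control. Three experiments, mean ± S.E.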

[2] = molecular target: T2, Polyunsaturated fatty acid lipoxygenase ALOX12 (Homo sapiens) (UniProt P18054); assay: Inhibition of 12-LO-mediated 12-HPETE formation in human platelets using arachidonic acid as substrate assessed as residual activity at 50 uM preincubated for 15 mins before substrate addition measured after 10 mins
T2 sequence (whole entry): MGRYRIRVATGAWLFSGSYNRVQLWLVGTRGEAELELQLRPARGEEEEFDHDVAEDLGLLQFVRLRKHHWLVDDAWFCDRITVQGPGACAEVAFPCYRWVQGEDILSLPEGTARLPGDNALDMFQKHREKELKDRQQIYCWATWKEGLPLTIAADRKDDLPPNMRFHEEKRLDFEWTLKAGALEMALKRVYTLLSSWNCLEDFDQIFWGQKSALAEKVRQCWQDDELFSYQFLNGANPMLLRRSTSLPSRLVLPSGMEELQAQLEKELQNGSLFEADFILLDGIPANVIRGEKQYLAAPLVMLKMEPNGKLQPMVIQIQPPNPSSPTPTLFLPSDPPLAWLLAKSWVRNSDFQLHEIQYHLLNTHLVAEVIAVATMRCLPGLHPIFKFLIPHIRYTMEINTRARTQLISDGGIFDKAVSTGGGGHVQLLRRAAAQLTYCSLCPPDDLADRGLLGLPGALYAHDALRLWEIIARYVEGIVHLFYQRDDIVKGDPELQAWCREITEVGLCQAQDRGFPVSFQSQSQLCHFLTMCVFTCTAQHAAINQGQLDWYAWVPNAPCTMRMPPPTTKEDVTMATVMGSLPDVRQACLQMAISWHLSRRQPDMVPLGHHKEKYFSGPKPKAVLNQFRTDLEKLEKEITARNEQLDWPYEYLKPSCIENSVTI
How it was run: (§2)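 Freshly isolated human platelets (10^8 in 1 ml PBS pH 7.4 with 1 mg/ml glucose and 1 mM CaCl2) preincubated with compound or DMSO 15 min at 37 °C, then 10 µM AA added; 10 min at 37 °C, stopped with ice-cold methanol. HPLC: 12-H(P)ETE for 12-LO, 12-HHT for COX-1; percent of DMSO control, n ≥ 3, mean ± S.E.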

[3] = molecular target: T3, Polyunsaturated fatty acid lipoxygenase ALOX15 (Homo sapiens) (UniProt P16050); assay: Inhibition of 15-LO1-mediated 15-HPETE formation in human eosinophil using arachidonic acid as substrate assessed as residual activity at 50 uM preincubated for 15 mins before substrate addition measured after 10 mins
T3 sequence (whole entry): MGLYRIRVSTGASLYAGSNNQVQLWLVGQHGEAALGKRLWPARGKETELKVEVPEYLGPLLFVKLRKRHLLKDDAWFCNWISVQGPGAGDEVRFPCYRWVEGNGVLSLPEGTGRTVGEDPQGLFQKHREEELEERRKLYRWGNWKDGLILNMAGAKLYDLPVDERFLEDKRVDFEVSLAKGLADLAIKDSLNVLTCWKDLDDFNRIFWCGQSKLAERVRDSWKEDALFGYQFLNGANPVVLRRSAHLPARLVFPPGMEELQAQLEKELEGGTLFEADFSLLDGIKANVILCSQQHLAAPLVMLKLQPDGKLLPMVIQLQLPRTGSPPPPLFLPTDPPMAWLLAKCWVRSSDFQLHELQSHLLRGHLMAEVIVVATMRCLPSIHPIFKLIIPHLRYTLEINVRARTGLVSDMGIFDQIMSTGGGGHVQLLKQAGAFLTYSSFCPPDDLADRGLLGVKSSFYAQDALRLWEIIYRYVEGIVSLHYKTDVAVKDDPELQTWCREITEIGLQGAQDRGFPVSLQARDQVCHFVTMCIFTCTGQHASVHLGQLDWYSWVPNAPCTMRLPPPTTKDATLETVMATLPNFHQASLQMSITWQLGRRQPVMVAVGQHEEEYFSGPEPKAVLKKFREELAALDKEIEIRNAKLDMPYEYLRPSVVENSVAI
How it was run: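 Freshly isolated human PMNL (5 × 10^6/ml PBS-glucose, 1 mM CaCl2), with 15-LO1 from contaminating eosinophils, preincubated with compound 15 min at 37 °C; stimulated with 2.5 µM A23187 plus 20 µM AA for 10 min at 37 °C, methanol stop. 15-H(P)ETE peak quantified by HPLC as percent of DMSO control; n ≥ 3, mean ± S.E.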

[4] = molecular target: Prostaglandin G/H synthase 1 (Homo sapiens) (UniProt P23219); assay: Inhibition of COX1 in human platelets using arachidonic acid as substrate assessed as residual activity at 50 uM preincubated for 15 mins before substrate addition measured after 10 mins; how it was run: as §2
Prostaglandin G/H synthase 1 (Homo sapiens), sequence (P23219 whole entry): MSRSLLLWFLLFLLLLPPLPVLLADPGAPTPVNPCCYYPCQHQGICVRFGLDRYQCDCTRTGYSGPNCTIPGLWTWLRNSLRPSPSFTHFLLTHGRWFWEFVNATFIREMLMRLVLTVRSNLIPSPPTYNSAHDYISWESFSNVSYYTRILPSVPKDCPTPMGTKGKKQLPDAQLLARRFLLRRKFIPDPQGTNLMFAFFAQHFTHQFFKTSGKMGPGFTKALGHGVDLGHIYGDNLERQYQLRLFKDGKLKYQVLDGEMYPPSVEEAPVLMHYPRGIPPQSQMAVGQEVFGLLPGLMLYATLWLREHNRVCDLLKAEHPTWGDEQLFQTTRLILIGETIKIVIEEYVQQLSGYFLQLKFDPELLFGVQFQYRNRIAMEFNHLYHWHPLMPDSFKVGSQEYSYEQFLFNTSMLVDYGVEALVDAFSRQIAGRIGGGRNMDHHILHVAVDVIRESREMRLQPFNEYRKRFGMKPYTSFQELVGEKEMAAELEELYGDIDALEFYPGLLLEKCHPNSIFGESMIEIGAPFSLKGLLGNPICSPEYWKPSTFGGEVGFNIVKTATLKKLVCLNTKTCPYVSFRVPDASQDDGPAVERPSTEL

[5] = Cytotoxicity against human U937 cells at 30 uM after 48 hrs by LDH assay; assay type: cell-based; settings: u-937, 48 h
How it was run: (§3)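 U937 cells (DSMZ; RPMI, 10% FCS, 37 °C, 5% CO2) seeded at 1.5 × 10^4 cells/well, exposed to test agent or DMSO vehicle for 48 h. Supernatant collected after centrifugation; LDH release quantified by kit, expressed relative to detergent-lysed maximum (100%). Three experiments, mean ± S.E.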

[6] = Cytotoxicity against human U937 cells at 100 uM after 48 hrs by LDH assay; assay type: cell-based; settings: u-937, 48 h; how it was run: as §3
[7] = molecular target: T1, Prostaglandin G/H synthase 2 (Homo sapiens); assay: Inhibition of COX2-mediated PGE2 formation in IL1beta/TNFalpha-stimulated human HeLa cells using arachidonic acid as substrate assessed as residual activity at 10 uM measured after 30 mins by ELISA; assay type: cell-based; how it was run: as §1
[8] = molecular target: Prostaglandin G/H synthase 1 (Homo sapiens) (UniProt P23219); assay: Inhibition of COX1 in human platelets using arachidonic acid as substrate assessed as residual activity at 10 uM preincubated for 15 mins before substrate addition measured after 10 mins; how it was run: as §2

Activity [1] [%]	Activity [2] [%]	Activity [3] [%]	Activity [4] [%]	Activity [7] [%]	Activity [8] [%]	Structure (SMILES)	Activity [5] [%]	Activity [6] [%]
30.9	> 70	> 70	2.3	–	–	Clc1ccc(-c2csc(Nc3cc(Cl)cc(Cl)c3)n2)cc1	–	–
3.4	> 70	44.6	18.5	–	–	Cc1ccc(-c2csc(Nc3ccc(O)cc3)n2)cc1	14	–
–	–	–	–	–	–	CC(c1cc2ccccc2s1)N(O)C(N)=O (stereo not given) [ZILEUTON]	–	1.5
2.4	> 70	> 70	4.1	–	–	Oc1cccc(Nc2nc(-c3ccccc3)cs2)c1	–	–
8.6	> 70	> 70	–	–	–	COc1ccc(Nc2nc(-c3ccc(Cl)cc3)cs2)cc1OC	–	–
2.1	> 70	43.1	3.5	–	–	Oc1ccc(-c2csc(Nc3ccc(Cl)cc3)n2)cc1	1.4	–
3.8	> 70	> 70	3.2	–	–	Clc1ccc(-c2csc(Nc3ccc4c(c3)OCO4)n2)cc1	–	–
2.1	4.2	53.7	2.1	–	–	Oc1ccc(-c2csc(Nc3ccc(F)cc3)n2)cc1	–	–
59.9	> 70	> 70	38.7	–	–	CC(=O)c1cccc(Nc2nc(-c3ccc(Cl)cc3)cs2)c1	–	–
3.7	> 70	> 70	25.6	–	–	COc1ccc(Nc2nc(-c3ccc(Cl)cc3)cs2)cc1	1.6	–
> 70	> 70	> 70	2.7	–	–	FC(F)(F)c1ccc(Nc2nc(-c3ccc(Cl)cc3)cs2)cc1	–	–
42.9	> 70	> 70	2.6	–	–	OC(c1ccc(Nc2nc(-c3ccc(Cl)cc3)cs2)cc1)(C(F)(F)F)C(F)(F)F	21.7	–
3.3	> 70	> 70	26.7	–	–	Nc1ccc(-c2csc(Nc3ccc(O)cc3)n2)cc1	–	–
–	> 70	> 70	–	9.1	67.4	Oc1ccccc1Nc1nc(-c2ccc(Cl)cc2)cs1	0.9	–
> 70	> 70	> 70	> 70	–	–	Clc1ccc(-c2csc(Nc3ccc(N4CCOCC4)cc3)n2)cc1	–	–
5.3	> 70	> 70	55.8	–	–	COc1ccccc1Nc1nc(-c2ccc(Cl)cc2)cs1	–	–

Activity [1] [%]	Activity [2] [%]	Activity [3] [%]	Activity [4] [%]	Activity [7] [%]	Activity [8] [%]	Structure (SMILES)	Activity [5] [%]	Activity [6] [%]
–	32.6	> 70	–	15.1	69.4	Oc1ccc(Nc2nc(-c3ccc(Cl)c(Cl)c3)cs2)cc1	–	–
–	–	–	–	–	–	CCCCCC(O)c1cccc(OCc2ccc3ccccc3n2)c1 (stereo not given) [REV-5901]	–	28.3
5.5	> 70	> 70	6	–	–	Clc1ccc(-c2csc(Nc3ccc4c(c3)OCCO4)n2)cc1	–	–
45.1	> 70	> 70	13.7	–	–	FC(F)(F)c1cc(Nc2nc(-c3ccc(Cl)cc3)cs2)cc(C(F)(F)F)c1	18.2	–
3.2	> 70	> 70	2.3	–	–	COc1ccc(Nc2nc(-c3ccccc3)cs2)cc1	–	–
18.4	> 70	> 70	> 70	–	–	COc1ccc(Nc2nc(-c3ccc(Cl)cc3)cs2)c(OC)c1	–	–
17.8	> 70	> 70	1.1	–	–	FC(F)(F)Oc1ccc(Nc2nc(-c3ccc(Cl)cc3)cs2)cc1	–	–
4.1	> 70	> 70	28.6	–	–	Oc1ccc(Nc2nc(-c3ccc(Cl)cc3)cs2)cc1	17.5	–
2.3	> 70	50.3	2	–	–	COc1ccc(-c2csc(Nc3ccccc3)n2)cc1	–	–
39.1	> 70	41.3	> 70	–	–	O=S(=O)(c1ccc(-c2csc(Nc3ccc(Cl)cc3)n2)cc1)N1CCOCC1	–	–
2.7	> 70	57	19.5	–	–	Oc1cccc(Nc2nc(-c3ccc(Cl)cc3)cs2)c1	–	–
3.1	34.9	13	16.2	–	–	Oc1ccc(Nc2nc(-c3ccccc3)cs2)cc1	5.5	–
5	> 70	> 70	7.7	–	–	Clc1ccc(-c2csc(Nc3ccccc3)n2)cc1	–	–
2.1	> 70	> 70	16.6	–	–	CCOc1ccc(-c2csc(Nc3ccc(O)cc3)n2)cc1	–	–
9.1	> 70	> 70	56.1	–	–	CC(=O)c1ccc(Nc2nc(-c3ccc(F)cc3)cs2)cc1	–	–

— ChEMBL document CHEMBL3352533, “Multi-dimensional target profiling of N,4-diaryl-1,3-thiazole-2-amines as potent inhibitors of eicosanoid metabolism” (Eur J Med Chem, 2014)
